Assay results: ChEMBL document CHEMBL2413060, “Synthesis, biological evaluation and molecular docking studies of some pyrimidine derivatives” (2013)
Values after ≈ are worked out from the molar mass of the structure shown.

Columns and labels:
Assay type in all cases: functional
[1] = tested on: Staphylococcus aureus; assay: Antibacterial activity against Staphylococcus aureus ATCC 6538P assessed as diameter of inhibition zone at 1 mg/ml after 24 hrs by cup diffusion method (reference value: 15 mm); settings: read-out: DIZ
[2] = tested on: Pseudomonas aeruginosa; assay: Antibacterial activity against Pseudomonas aeruginosa ATCC 9027 assessed as diameter of inhibition zone at 1 mg/ml after 24 hrs by cup diffusion method (reference value: 16 mm); settings: ATCC 9027, 24 h, read-out: DIZ
[3] = tested on: OVCAR-8; assay: Cytotoxicity against human OVCAR8 cells assessed as growth inhibition at 10 uM; settings: read-out: GI
How it was run: (§1)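 Single-dose screen on human tumour cell lines. Growth of treated cells is expressed as percent of untreated growth, plotted as a mean graph, and reported as percent growth inhibition.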

[4] = tested on: Shigella flexneri; assay: Antibacterial activity against Shigella flexneri ATCC 15391 assessed as diameter of inhibition zone at 1 mg/ml after 24 hrs by cup diffusion method (reference value: 17 mm); settings: ATCC 15391, 24 h, read-out: DIZ
[5] = tested on: Candida albicans; assay: Antifungal activity against Candida albicans ATCC 2091 assessed as diameter of inhibition zone at 1 mg/ml after 48 hrs by cup diffusion method (reference value: 22 mm); settings: ATCC 2091, 48 h, read-out: DIZ
[6] = tested on: UACC-257; assay: Cytotoxicity against human UACC257 cells assessed as growth inhibition at 10 uM; settings: read-out: GI
How it was run: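 Single-dose screen in a sixty-cell human tumour line panel; percent growth of treated cells relative to untreated was read and reported as percentage growth inhibition, shown as a mean graph. Compounds meeting the threshold inhibition criteria went on to five-dose testing.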

[7] = tested on: Candida albicans; assay: Antifungal activity against Candida albicans ATCC 2091 after 48 hrs by two-fold serial dilution method relative to clotrimazole
[8] = tested on: Pseudomonas aeruginosa; assay: Antibacterial activity against Pseudomonas aeruginosa ATCC 9027 after 24 hrs by two-fold serial dilution method; settings: ATCC 9027, 24 h
How it was run: (§2)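 Two-fold serial broth dilution in sterile nutrient broth at 500, 250, 125, 62.5, 31.25, 15.63, 7.82 and 3.91 µg/ml, with dimethylformamide ≤2.5%. Organisms were pre-grown 24 h in broth, and 0.1 ml inoculum was added per 5 ml tube. Tubes were incubated at 37°C, 24 h for bacteria and 48 h for fungi. MIC was taken as the lowest concentration giving no turbidity.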

[9] = tested on: Candida albicans; assay: Antifungal activity against Candida albicans ATCC 2091 after 48 hrs by two-fold serial dilution method; settings: ATCC 2091, 48 h; how it was run: as §2
[10] = tested on: Shigella flexneri; assay: Antibacterial activity against Shigella flexneri ATCC 15391 after 24 hrs by two-fold serial dilution method; settings: ATCC 15391, 24 h; how it was run: as §2
[11] = tested on: HOP-92; assay: Cytotoxicity against human HOP92 cells assessed as growth inhibition at 10 uM; settings: read-out: GI
[12] = tested on: Shigella flexneri; assay: Antibacterial activity against Shigella flexneri ATCC 15391 after 24 hrs by two-fold serial dilution method relative to ofloxacin
[13] = tested on: Staphylococcus aureus; assay: Antibacterial activity against Staphylococcus aureus ATCC 6538P after 24 hrs by two-fold serial dilution method; how it was run: as §2
[14] = tested on: Pseudomonas aeruginosa; assay: Antibacterial activity against Pseudomonas aeruginosa ATCC 9027 after 24 hrs by two-fold serial dilution method relative to ofloxacin
[15] = tested on: HOP-62; assay: Cytotoxicity against human HOP62 cells assessed as growth inhibition at 10 uM; settings: read-out: GI
[16] = tested on: HCC 2998; assay: Cytotoxicity against human HCC2998 cells assessed as growth inhibition at 10 uM; settings: read-out: GI
[17] = tested on: NCI/ADR-RES; assay: Cytotoxicity against human NCI/ADR-RES cells assessed as growth inhibition at 10 uM; settings: read-out: GI; how it was run: as §1
[18] = tested on: SK-MEL-2; assay: Cytotoxicity against human SK-MEL-2 cells assessed as growth inhibition at 10 uM; settings: read-out: GI; how it was run: as §1

SMILES	MIC [8]	MIC [10]	zone of inhibition at 1000 µg/mL [1]	zone of inhibition at 1000 µg/mL [2]	zone of inhibition at 1000 µg/mL [4]	zone of inhibition at 1000 µg/mL [5]	also measured
Cn1c(N2CCOCC2)nc(-c2ccco2)c(C#N)c1=O			15 mm	17 mm	17 mm	22 mm	inhibition of growth at 10 µM [3]: 47.1%; inhibition of growth at 10 µM [6]: 69.8%
Cn1c(-n2[nH]c3c(c2=O)C(=O)CC(=O)O3)nc(-c2ccco2)c(C#N)c1=O			15 mm	16 mm	17 mm	22 mm	
Cn1c(=O)c(C#N)c(-c2ccccc2)n2c(CC#N)nnc12			15 mm	17 mm	19 mm	22 mm	
N#Cc1c(Cl)nc(SCC2CO2)nc1-c1ccco1 (stereo unspecified)			15 mm	17 mm	18 mm	22 mm	
N#Cc1c(-c2ccco2)nc(SCC2CO2)nc1N1CCOCC1 (stereo unspecified)			15 mm	16 mm	17 mm	22 mm	
N#Cc1c(-c2ccc([N+](=O)[O-])cc2)nc(SCC2CO2)[nH]c1=O (stereo unspecified)			15 mm	17 mm	17 mm	22 mm	
N#Cc1c(-c2ccccc2)nc(SCC(O)CN2CCOCC2)[nH]c1=O (stereo unspecified)			15 mm	16 mm	18 mm	22 mm	
N#Cc1c(-c2ccco2)nc(SCC(O)CN2CCOCC2)[nH]c1=O (stereo unspecified)			15 mm	16 mm	18 mm	22 mm	
N#Cc1c(Cl)nc(=S)[nH]c1-c1ccc([N+](=O)[O-])cc1			15 mm	16 mm	17 mm	22 mm	
N#Cc1c(N2CCOCC2)nc(=S)[nH]c1-c1ccc([N+](=O)[O-])cc1			15 mm	16 mm	18 mm	22 mm	
N#Cc1c(N2CCCCC2)nc(=S)[nH]c1-c1ccco1			18 mm	16 mm	17 mm	22 mm	MIC [13]: 125 µg/mL (≈ 437 µM)
N#Cc1c(N2CCN(Cc3ccccc3)CC2)nc(=S)[nH]c1-c1ccc([N+](=O)[O-])cc1			15 mm	16 mm	17 mm	22 mm	inhibition of growth at 10 µM [16]: 71.8%
Cn1c(N2CCCCC2)nc(-c2ccco2)c(C#N)c1=O			15 mm	16 mm	19 mm	22 mm	inhibition of growth at 10 µM [18]: 70.7%
Cn1c(N2CCN(Cc3ccccc3)CC2)nc(-c2ccco2)c(C#N)c1=O			15 mm	17 mm	17 mm	22 mm	
CC1(C)S[C@@H]2[C@H](NC(=O)[C@H](N)c3ccccc3)C(=O)N2[C@H]1C(=O)O [AMPICILLIN]			41 mm	16 mm	22 mm		MIC [13]: 3.91 µg/mL (≈ 11.2 µM)
Clc1ccccc1C(c1ccccc1)(c1ccccc1)n1ccnc1 [CLOTRIMAZOLE]						40 mm	MIC [9]: 12.5 µg/mL (≈ 36.2 µM)

The next lines start with results.

MIC [8]	MIC [10]	SMILES	zone of inhibition at 1000 µg/mL [1]	zone of inhibition at 1000 µg/mL [2]	zone of inhibition at 1000 µg/mL [4]	zone of inhibition at 1000 µg/mL [5]	also measured
125 µg/mL (≈ 297 µM)		CCOC(=O)CC(=N)N(NC(=O)CC#N)c1nc(-c2ccccc2)c(C#N)c(=O)n1C					Activity [7]: 60%; MIC [9]: 125 µg/mL (≈ 297 µM)
	125 µg/mL (≈ 411 µM)	N#Cc1c(Cl)nc(SCC2CO2)nc1-c1ccccc1 (stereo unspecified)	15 mm	16 mm	22 mm	22 mm	inhibition of growth at 10 µM [3]: 48.4%; inhibition of growth at 10 µM [6]: 60.1%
125 µg/mL (≈ 290 µM)		N#Cc1c(-c2ccco2)nc(SCC(O)CN2CCOCC2)nc1N1CCOCC1 (stereo unspecified)	15 mm	18 mm	17 mm	25 mm	Activity [7]: 60%; MIC [9]: 125 µg/mL (≈ 290 µM)
	125 µg/mL (≈ 438 µM)	N#Cc1c(-c2ccccc2)nc(SCC2CO2)[nH]c1=O (stereo unspecified)	15 mm	16 mm	22 mm	22 mm	inhibition of growth at 10 µM [11]: 41.5%
125 µg/mL (≈ 454 µM)	125 µg/mL (≈ 454 µM)	N#Cc1c(-c2ccco2)nc(SCC2CO2)[nH]c1=O (stereo unspecified)	18 mm	18 mm	24 mm	25 mm	Activity [7]: 62%; Activity [12]: 60%; MIC [13]: 125 µg/mL (≈ 454 µM); MIC [9]: 125 µg/mL (≈ 454 µM); Activity [14]: 50%
125 µg/mL (≈ 505 µM)	125 µg/mL (≈ 505 µM)	N#Cc1c(Cl)nc(=S)[nH]c1-c1ccccc1	15 mm	18 mm	22 mm	22 mm	inhibition of growth at 10 µM [15]: 47.4%; inhibition of growth at 10 µM [11]: 48.5%
62.5 µg/mL (≈ 263 µM)		N#Cc1c(Cl)nc(=S)[nH]c1-c1ccco1	15 mm	18 mm	17 mm	22 mm	inhibition of growth at 10 µM [15]: 49.6%
	125 µg/mL (≈ 366 µM)	N#Cc1c(N2CCCCC2)nc(=S)[nH]c1-c1ccc([N+](=O)[O-])cc1	15 mm	17 mm	23 mm	22 mm	Activity [12]: 60%; Activity [14]: 60%
125 µg/mL (≈ 323 µM)	125 µg/mL (≈ 323 µM)	N#Cc1c(N2CCN(Cc3ccccc3)CC2)nc(=S)[nH]c1-c1ccccc1	15 mm	18 mm	20 mm	22 mm	Activity [12]: 60%; Activity [14]: 60%
125 µg/mL (≈ 331 µM)		N#Cc1c(N2CCN(Cc3ccccc3)CC2)nc(=S)[nH]c1-c1ccco1	18 mm	20 mm	17 mm	29 mm	Activity [7]: 75%; MIC [13]: 3.91 µg/mL (≈ 10.4 µM); MIC [9]: 125 µg/mL (≈ 331 µM)
125 µg/mL (≈ 381 µM)	125 µg/mL (≈ 381 µM)	CCN(CC)CCSc1nc(-c2ccccc2)c(C#N)c(=O)[nH]1	18 mm	18 mm	21 mm	25 mm	inhibition of growth at 10 µM [17]: 42%; Activity [7]: 62%; Activity [12]: 60%; MIC [13]: 3.91 µg/mL (≈ 11.9 µM); MIC [9]: 125 µg/mL (≈ 381 µM); inhibition of growth at 10 µM [16]: 107%; Activity [14]: 50%
	125 µg/mL (≈ 319 µM)	COc1ccc(NC(=O)CSc2nc(-c3ccccc3)c(C#N)c(=O)[nH]2)cc1	15 mm	16 mm	20 mm	22 mm	Activity [12]: 60%
	125 µg/mL (≈ 327 µM)	COc1ccc(NC(=O)CSc2nc(-c3ccco3)c(C#N)c(=O)[nH]2)cc1	15 mm	16 mm	20 mm	23 mm	Activity [12]: 60%
	125 µg/mL (≈ 425 µM)	Cn1c(N2CCCCC2)nc(-c2ccccc2)c(C#N)c1=O	15 mm	17 mm	24 mm	22 mm	inhibition of growth at 10 µM [3]: 42.4%; inhibition of growth at 10 µM [6]: 71.9%; inhibition of growth at 10 µM [18]: 69.8%
125 µg/mL (≈ 331 µM)		Cn1c(-n2[nH]c3c(c2=O)C(=O)CC(=O)O3)nc(-c2ccccc2)c(C#N)c1=O	15 mm	19 mm	17 mm	22 mm	
1.95 µg/mL (≈ 5.4 µM)	7.81 µg/mL (≈ 21.6 µM)	CC1COc2c(N3CCN(C)CC3)c(F)cc3c(=O)c(C(=O)O)cn1c23 (stereo unspecified) [OFLOXACIN]	43 mm	43 mm	32 mm		
